According to ChEMBL document CHEMBL1136836, “Aryloxy cyclohexyl imidazoles: a novel class of antileishmanial agents” (Bioorg Med Chem Lett, 2009):
Values after ≈ are worked out from the molar mass of the structure shown.

How the values were obtained:
Leishmania donovani [1] = assay: Antileishmanial activity against Leishmania donovani extracellular promastigotes at 10 ug/ml after 72 hrs by luciferase activity-based drug susceptibility assay; type: functional
Summary of the method: (§1)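 Transgenic L. donovani promastigotes tested at various concentrations up to a maximum of 10 µg/ml, with sodium stibogluconate and pentamidine as reference drugs. IC50 derived by Probit analysis.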

Leishmania donovani [2] = assay: Antileishmanial activity against Leishmania donovani intracellular amastigotes infected in mouse J774A1 cells at 10 ug/ml after 48 hrs by luciferase activity-based drug susceptibility assay; type: functional; details: for inhibition at 10 µg/mL: J774.A1, 48 h
Summary of the method: (§2)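 Intracellular amastigotes of transgenic L. donovani in mouse J-774-A-1 macrophages, exposed to a range of concentrations up to a maximum of 10 µg/ml. Sodium stibogluconate and pentamidine served as reference drugs. IC50 calculated by Probit analysis.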

Leishmania donovani [3] = assay: Antileishmanial activity against Leishmania donovani intracellular amastigotes infected in mouse J774A1 cells after 48 hrs by luciferase activity-based drug susceptibility assay; type: functional, organism-based; details: for Activity: J774.A1; for IC50: J774.A1, 48 h; summary of the method: as §2
Leishmania donovani [4] = assay: Antileishmanial activity against Leishmania donovani extracellular promastigotes after 72 hrs by luciferase activity-based drug susceptibility assay; type: functional, organism-based; summary of the method: as §1
[5] = (§3) Selectivity index, ratio of CC50 for mouse J774A1 cells to IC50 for Leishmania donovani intracellular amastigotes infected in mouse J774A1 cells; type: functional, J774.A1
Summary of the method: (§4)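 SI is based on CC50 in J-774-A-1 macrophages and IC50 in the antileishmanial assay.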

[6] = Cytotoxicity against mouse J774A1 cells after 48 hrs by Geimsa staining method; type: cell-based, J774.A1
Summary of the method: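 Mouse macrophage line J-774-A-1 used for the cytotoxicity read-out. CC50 is the concentration giving 50% inhibition of cell viability.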

Leishmania donovani [7] = assay: Antileishmanial activity against Leishmania donovani infected in hamster assessed as inhibition of parasite growth at 40 mg/kg, ip for 10 days; type: functional; details: 240 h, route intraperitoneal
Summary of the method: (§5)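 L. donovani-infected hamster model. Dosing was intraperitoneal, 10 doses: test compounds at 50 mg/kg, sodium stibogluconate at 20 mg/kg, pentamidine at 40 mg/kg. Read-out is percent inhibition of parasites.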

Leishmania donovani [8] = assay: Antileishmanial activity against Leishmania donovani infected in hamster assessed as inhibition of parasite growth at 50 mg/kg, ip for 10 days; type: functional; details: 240 h, route intraperitoneal; summary of the method: as §5
Leishmania donovani [9] = assay: Antileishmanial activity against Leishmania donovani infected in hamster assessed as inhibition of parasite growth at 20 mg/kg, ip for 10 days; type: functional, organism-based; set-up: dose 20 mg/kg; summary of the method: as §5
J774.A1 = assay: as §3; type: functional; summary of the method: as §4

IC50 (Leishmania donovani [3]) [µg/mL] | IC50 (Leishmania donovani [4]) [µg/mL] | Molecule | inhibition at 10 µg/mL (Leishmania donovani [1]) [%] | inhibition at 10 µg/mL (Leishmania donovani [2]) [%] | Activity (Leishmania donovani [3]) | Activity (Leishmania donovani [4]) | Ratio CC50/IC50 [5] | CC50 at 48 h [6] [µg/mL] | inhibition in vivo at 40 mg/kg (Leishmania donovani [7]) [%] | inhibition in vivo at 50 mg/kg (Leishmania donovani [8]) [%] | inhibition (Leishmania donovani [1]) [%] | inhibition (Leishmania donovani [2]; J774.A1) [%] | inhibition (Leishmania donovani [9]) [%] | Ratio CC50/IC50 (J774.A1)
8.76 (≈ 24.8 µM) | 4.67 (≈ 13.2 µM) | O=[N+]([O-])c1ccc(OC2C(n3ccnc3)CCCC2n2ccnc2)cc1 (stereo not drawn) | 100 | 100 | Dose-dependent effect | Dose-dependent effect | >11.4 | > 100 | – | – | – | – | – | –
3.83 (≈ 11.8 µM) | 0.81 (≈ 2.5 µM) | FC(F)(F)c1ccc(O[C@H]2CCCC[C@@H]2Cn2ccnc2)cc1 | 100 | 100 | Dose-dependent effect | Dose-dependent effect | 9.292 | 35.6 (≈ 110 µM) | – | – | – | – | – | –
12.1 (≈ 35.6 µM) | 0.643 (≈ 1.89 µM) | N=C(N)c1ccc(OCCCCCOc2ccc(C(=N)N)cc2)cc1 [PENTAMIDINE] | 100 | 100 | Dose-dependent effect | Dose-dependent effect | 2.58 | 31.3 (≈ 92 µM) | 92 | – | – | – | – | –
3.02 (≈ 8.13 µM) | 6.13 (≈ 16.5 µM) | O=[N+]([O-])c1ccc(OC2C(n3ccnc3)CCCC2n2ccnc2)c(F)c1 (stereo not drawn) | 100 | 100 | Dose-dependent effect | Dose-dependent effect | 30 | 90.6 (≈ 244 µM) | – | 56.7 | – | – | – | –
10.8 (≈ 41.4 µM) | 9.4 (≈ 36.1 µM) | OC1C(Cn2ccnc2)CCCC1Cn1ccnc1 (stereo not drawn) | 100 | 100 | Dose-dependent effect | Dose-dependent effect | >9.28 | > 100 | – | – | – | – | – | –
4.57 (≈ 15.2 µM) | 0.82 (≈ 2.72 µM) | O=[N+]([O-])c1ccc(O[C@H]2CCCC[C@@H]2Cn2ccnc2)cc1 | 100 | 100 | Dose-dependent effect | Dose-dependent effect | 9.757 | 44.6 (≈ 148 µM) | – | – | – | – | – | –
2.44 (≈ 6.39 µM) | 9.57 (≈ 25.1 µM) | O=[N+]([O-])c1ccccc1OC1C(Cn2ccnc2)CCCC1Cn1ccnc1 (stereo not drawn) | 100 | 100 | Dose-dependent effect | Dose-dependent effect | 28.47 | 69.4 (≈ 182 µM) | – | – | – | – | – | –
0.71 (≈ 2.22 µM) | 1.08 (≈ 3.38 µM) | O=[N+]([O-])c1ccc(O[C@H]2CCCC[C@@H]2Cn2ccnc2)c(F)c1 | 100 | 100 | Dose-dependent effect | Dose-dependent effect | >140.84 | > 100 | – | 55.4 | – | – | – | –
2.13 (≈ 5.77 µM) | 2.37 (≈ 6.42 µM) | O=[N+]([O-])c1ccc(O[C@H]2CCCC[C@@H]2Cn2ccnc2)c(C(F)(F)F)c1 | 100 | 100 | Dose-dependent effect | Dose-dependent effect | 6.49 | 13.8 (≈ 37.5 µM) | – | – | – | – | – | –
1.97 (≈ 5.16 µM) | 5.52 (≈ 14.5 µM) | O=[N+]([O-])c1ccc(OC2C(Cn3ccnc3)CCCC2Cn2ccnc2)cc1 (stereo not drawn) | 100 | 100 | Dose-dependent effect | Dose-dependent effect | 37.51 | 73.9 (≈ 194 µM) | – | 52 | – | – | – | –
6.72 (≈ 22.3 µM) | 4.23 (≈ 14 µM) | O=[N+]([O-])c1ccccc1O[C@H]1CCCC[C@@H]1Cn1ccnc1 | 100 | 100 | Dose-dependent effect | Dose-dependent effect | 9.39 | 63.1 (≈ 209 µM) | – | – | – | – | – | –
3 (≈ 7.97 µM) | 2.06 (≈ 5.47 µM) | FC(F)(F)c1ccc(OC2C(n3ccnc3)CCCC2n2ccnc2)cc1 (stereo not drawn) | 100 | 100 | Dose-dependent effect | Dose-dependent effect | 32.143 | 96.4 (≈ 256 µM) | – | 36.8 | – | – | – | –
0.588 (≈ 1.31 µM) | 6.72 (≈ 15 µM) | O=[N+]([O-])c1ccc(OC2C(Cn3ccnc3)CCCC2Cn2ccnc2)c(C(F)(F)F)c1 (stereo not drawn) | 100 | 100 | Dose-dependent effect | Dose-dependent effect | 24.557 | 14.4 (≈ 32.1 µM) | – | – | – | – | – | –
– | – | D-gluconic acid 2,4:2',4'-O-[oxybis(oxidostibylidyne)]bis-trisodium salt nonahydrate | – | – | Dose-dependent effect | Dose-dependent effect | – | – | – | – | 100 | 100 | 84.1 | 6.38
1.17 (≈ 2.93 µM) | 3.57 (≈ 8.94 µM) | O=[N+]([O-])c1ccc(OC2C(Cn3ccnc3)CCCC2Cn2ccnc2)c(F)c1 (stereo not drawn) | 100 | 100 | Dose-dependent effect | Dose-dependent effect | 33.64 | 39.4 (≈ 98.6 µM) | – | 77.9 | – | – | – | –
1.13 (≈ 2.79 µM) | 3.28 (≈ 8.12 µM) | FC(F)(F)c1ccc(OC2C(Cn3ccnc3)CCCC2Cn2ccnc2)cc1 (stereo not drawn) | 100 | 100 | Dose-dependent effect | Dose-dependent effect | 83.6 | 94.5 (≈ 234 µM) | – | 51 | – | – | – | –
